Fh CTSL1 inh: cathepsin L1 inhibition, PFM18AAP counter-screen; recombinant F. hepatica cathepsin L1, Z-Leu-Arg-MCA fluorescence; inhibition, % at 5.96 µM; 300,000 compounds, 0.49% hits;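 active means inhibition above the mean of all tested compounds plus 3 SD, set per screening campaign, cut at about 17% in these data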;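 further: 0% = plate median of test compound wells and 100% = 1 µM Z-Phe-Ala-diazomethylketone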
Diaphorase act: activates diaphorase or chemically reduces, flagging diaphorase assay artifacts; Diaphorase/resazurin coupled assay, resorufin fluorescence, 16 min; hits give high values; 1 = vehicle wells, 0 = NADH-free wells; 190,000 compounds, 0.005% hits; activation factor at 20 µM;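 active means diaphorase activity raised at least twofold by the compound at 20 µM; inactive means activation factor below 2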
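Assay system: Purified diaphorase enzyme from Clostridium kluyveri | Amount: Enzyme 0.07 U/mL final | Dosing: Compound 20 µM once, DMSO 1% | Timing: 16 min reaction at room temperature | Detection: Fluorescence, excitation 544 nm and emission 590 nm | Evaluation: Higher resorufin formation from activation or reduction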
HKDC1 inhibitor: HKDC1 (human) hexokinase inhibition. recombinant HKDC1, G6PDH/diaphorase resazurin coupled fluorescence. Q2TB90. inhibition, % at 20 µM. 340,000 compounds, 0.16% hits;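 active means inhibition above about 35% when tested at 20 µM, limit read from the data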;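 further: plate controls were DMSO wells with enzyme for no effect and DMSO wells lacking enzyme for full effect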
Target sequence (Q2TB90 whole entry, looked up): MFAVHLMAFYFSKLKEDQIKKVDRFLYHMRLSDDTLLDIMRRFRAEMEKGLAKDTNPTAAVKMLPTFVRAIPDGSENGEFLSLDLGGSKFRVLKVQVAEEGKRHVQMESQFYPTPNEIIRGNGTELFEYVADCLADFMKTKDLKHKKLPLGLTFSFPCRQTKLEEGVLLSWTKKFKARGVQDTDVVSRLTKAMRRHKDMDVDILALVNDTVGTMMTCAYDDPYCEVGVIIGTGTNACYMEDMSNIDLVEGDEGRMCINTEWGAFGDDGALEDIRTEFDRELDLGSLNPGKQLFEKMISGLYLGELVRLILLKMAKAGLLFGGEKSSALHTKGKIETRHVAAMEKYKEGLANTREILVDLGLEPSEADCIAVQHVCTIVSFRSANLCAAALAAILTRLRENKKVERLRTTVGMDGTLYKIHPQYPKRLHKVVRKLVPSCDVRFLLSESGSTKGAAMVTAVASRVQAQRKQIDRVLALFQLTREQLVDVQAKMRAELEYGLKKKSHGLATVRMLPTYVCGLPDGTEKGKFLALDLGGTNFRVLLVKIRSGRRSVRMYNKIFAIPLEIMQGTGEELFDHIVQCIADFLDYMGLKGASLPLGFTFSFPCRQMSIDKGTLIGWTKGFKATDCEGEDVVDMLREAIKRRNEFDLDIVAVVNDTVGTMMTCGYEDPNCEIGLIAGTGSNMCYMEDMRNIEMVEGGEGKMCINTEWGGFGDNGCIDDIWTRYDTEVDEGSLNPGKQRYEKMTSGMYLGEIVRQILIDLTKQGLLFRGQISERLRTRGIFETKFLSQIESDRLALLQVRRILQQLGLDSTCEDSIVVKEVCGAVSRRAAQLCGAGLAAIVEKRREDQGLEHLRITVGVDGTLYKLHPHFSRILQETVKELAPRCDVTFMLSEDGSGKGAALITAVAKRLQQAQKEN
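Assay system – recombinant HKDC1 (HK5) hexokinase enzyme, produced in-house · Input – HKDC1 at 5 µg/mL · Reagent – glucose plus 1 mM ATP as hexokinase substrates · Timing – 90 min reaction incubation at room temperature, dark · Measured by – G6PDH/diaphorase-coupled fluorescence, 1 mM NADP, 100 µM resazurin, 525/613 nm · Benchmarks – DMSO-enzyme wells negative, buffer-substituted wells positive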
Diaph inh CS: inhibits diaphorase or chemically oxidizes, flagging diaphorase assay artifacts. inhibition, % at 20 µM. diaphorase resazurin-to-resorufin fluorescence, NADH, 16 min; bacterial (C. kluyveri) enzyme, not human. AID 1217. 190,000 compounds, 0.69% hits;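 active means primary screen inhibition at 20 µM above a set limit, cut at about 50% in these data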;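 further: plate controls were DMSO with full reaction for no effect and wells lacking NADH for full effect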
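Test system: bacterial diaphorase enzyme (C. kluyveri); Quantity: 0.14 U/mL diaphorase, enzyme working solution; Times: reaction incubation of 16 min at room temperature; Measured by: fluorescence of resorufin formed from resazurin, Ex 544/Em 590 nm; Benchmarks: positive control minus NADH, DMSO neutral control.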
ATG4B inhibitor: ATG4B (human) cysteine protease inhibition; Q9Y4P1; ATG4B cleavage of LC3-PLA2, NBD-HPC fluorescence, 1 h; inhibition, % at 8.33 µM; 340,000 compounds, 0.51% hits; AID 504462; in the data active means inhibition above about 40%
HKDC1 act conf2: confirmation of human HKDC1 activators | shares compounds with HKDC1 inhibitor | recombinant HKDC1, G6PDH/diaphorase resazurin fluorescence; hits give low values | inhibition, % at 20 µM | 740 compounds, 14% hits | AID 504708;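 active means inhibition at or below a set negative limit, negative inhibition meaning the enzyme was activated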
Numbers without * were called inactive; nt = no result given. Sampled rows, rich in hits. Any-hit rate of the full collection: about 1.4%.

SMILES | Fh CTSL1 inh | Diaphorase act | HKDC1 inhibitor | Diaph inh CS | ATG4B inhibitor | HKDC1 act conf2
COc1ccccc1C1=NNC(=Nc2cccc(S(=O)(=O)N(C)C)c2)SC1 | 0 | 1 | -202 | -3 | -24 | -177*
Cc1nc([N+](=O)[O-])c(Br)n1CC(=O)c1ccc(Cl)cc1 | 2 | 0.8 | 22 | 20 | 7 | nt
COc1ccc(NC(=O)COC(=O)CCc2ccc(S(=O)(=O)N3CCOCC3)cc2)c(OC)c1 | nt | nt | -5 | nt | -6 | nt
CCCCN(CCCC)C(=S)N/N=C/c1c(C)[nH]n(-c2ccccc2)c1=O | 5 | 0.9 | -41 | 12 | -11 | -65*
O=C1C=CC(=O)c2c(O)c(N3CCN(CCO)CC3)c(Cl)c(O)c21 | nt | nt | 32 | nt | 31 | 10
O=C(N/N=C/c1ccc(O)cc1O)c1ccc(CN2C(=O)c3cccc4cccc2c34)cc1 | 11 | 0.9 | -41 | 13 | 7 | -22
O=C(O)c1ccc2c(c1)C(=O)N(c1cccc(-c3nc4ccccc4s3)c1)C2=O | 8 | 0.5 | 34 | 46 | 9 | -11
O=C(CNC(=O)c1cccs1)N/N=C/c1ccc(O)cc1O | 2 | 0.9 | -46 | 13 | -5 | -26
Cc1nn(CCC(=O)O)c2nc(-c3cccnc3)cc(C(F)(F)F)c12 | -1 | 0.8 | 8 | 15 | -8 | nt
Cc1ccc(Cl)cc1NC(=O)COC(=O)CSc1ccccc1 | nt | nt | -6 | nt | -3 | nt
CCOc1ccc(NC(=O)CSc2nnnn2-c2ccc(C(N)=O)cc2)cc1 | 2 | nt | -4 | nt | -4 | nt
COc1ccc(N2CC(C(=O)Nc3ccc([N+](=O)[O-])cc3Br)CC2=O)cc1 (stereo not given) | 1 | nt | -5 | nt | -11 | nt
C=CCN1C=C2C(=O)C(C)(OC(=O)CCC(=O)OC)C(=O)C(Br)=C2C=C1c1ccc(OC)cc1 (stereo not given) | -5 | nt | 36* | nt | -6 | 57
O=c1cc(O)c2sc(Nc3ccc(F)c(Cl)c3)nc2[nH]1 | -3 | 0.6 | 46* | 44 | 11 | -20
O=C(NCc1ccc(F)cc1)C(=O)NCC1OCCCN1S(=O)(=O)c1cccs1 (stereo not given) | -2 | nt | -2 | nt | -4 | nt
COCCN1C=C2C(=O)C(C)(OC(=O)CCC(=O)OC)C(=O)C(Br)=C2C=C1c1ccc(OC)cc1 (stereo not given) | 7 | nt | 38* | nt | -3 | -4
O=C(COC(=O)CNC(=O)c1ccc(Cl)cc1Cl)NNC(=O)c1ccccc1F | nt | nt | -5 | nt | 2 | nt
O=[N+]([O-])c1ccc(-[n+]2nc(-c3ccccc3)nn2-c2ccccc2)cc1 | 2 | nt | 3 | nt | -2 | nt
O=C1CC2(CCCCC2)CC(=O)N1CCc1ccccc1 | nt | nt | -4 | nt | 5 | nt
Cc1ccccc1OCCCN1C(=O)C(=O)c2cccc(C)c21 | 4 | 0.8 | 37* | 15 | 20 | -6
O=C(NCc1ccco1)/C(=C/c1ccc(Br)cc1)NC(=O)c1ccco1 | 0 | nt | 2 | nt | -7 | nt
Cc1ccc(SC2=C(Sc3ccc(C)cc3)C(=O)c3ccccc3C2=O)cc1 | -6 | nt | 66* | nt | -4 | 69
C/C(=N\NC(=O)c1c(C)nc2ccccn12)c1ccc(O)cc1O | 7 | nt | -45 | nt | 2 | -8
O=C1C=C(Nc2ccc(F)cc2)c2ccccc2C1=O | nt | nt | 42* | nt | -13 | 4
CCCCn1c(N)c(N(CCOC)C(=O)COC(=O)c2ccccc2NCCO)c(=O)[nH]c1=O | nt | nt | -6 | nt | -5 | nt
SMILES | Fh CTSL1 inh | Diaphorase act | HKDC1 inhibitor | Diaph inh CS | ATG4B inhibitor | HKDC1 act conf2
COc1ccccc1/C=C\C(=O)NCC(=O)N/N=C/c1ccc(O)cc1O | 1 | nt | -41 | nt | -15 | -32
COc1ccc([C@@H]2CC=C(C(=O)O)[C@H](c3ccc(Cl)cc3)N2S(=O)(=O)c2ccc(C)cc2)cc1OC | 2 | nt | 32 | nt | -3 | nt
CC1CC(C)CN(C(=O)COC(=O)c2ccc(Cl)nc2)C1 (stereo not given) | nt | nt | -4 | nt | 0 | nt
CCN(CC(=O)NC(C)(C)C)C(=O)COc1c(Cl)cc(Cl)c2ccc(C)nc12 | 6 | nt | 2 | nt | 1 | nt
C=CS(=O)(=O)c1c2cc(OC)ccc2nc2ccc(OC)cc12 | nt | nt | 34 | nt | -4 | 4
COCCN(C(=O)COC(=O)c1cc2c(s1)CCC2)c1c(N)n(Cc2ccccc2)c(=O)[nH]c1=O | -2 | nt | 35* | nt | 15 | 16
CCCc1nc2c(c(=O)c3ccccc3n2C)c(=O)n1-c1ccc(F)cc1 | 0 | 0.2 | 51* | 78* | 6 | 58
CC(C)(C)c1cc(C(=O)N/N=C/c2ccc(-c3ccccc3[N+](=O)[O-])o2)n[nH]1 | 4 | nt | 19 | nt | 34 | nt
Cc1ccccc1Nc1nc(N)nc(CSc2nnc3sc4ccccc4n23)n1 | -1 | 0.5 | 36* | 46 | -2 | 33
Cc1ccc(NC(=O)COc2cccc(-n3cnnn3)c2)cc1[N+](=O)[O-] | 3 | nt | -3 | nt | -18 | nt
CCc1[nH]nc(C(=O)N2CCCC(N3CCN(c4ccccc4C)CC3)C2)c1C (stereo not given) | 9 | nt | 7 | nt | 6 | nt
CN(C)c1ccc2nc3ccc(=[N+](C)C)cc-3sc2c1 | -4 | 1.2 | 36* | -22 | 1 | 25
O=c1cc(O)c2sc(Nc3ccc(Cl)c(F)c3)nc2[nH]1 | -2 | nt | 39* | nt | 14 | -8
O=C(CSc1ccccn1)NCc1ccc2c(c1)OCO2 | 17* | 0.8 | -6 | 22 | 1 | nt
Cc1ccc(C)c(S(=O)(=O)Nc2ccc(O)c3ccccc23)c1 | -1 | nt | 48* | nt | -5 | 25
O=C(CNC(=O)c1ccc(Br)o1)NCc1ccc(F)cc1 | -2 | nt | 1 | nt | -8 | nt
COc1ccc(/C=C2\SC(=S)N(C(Cc3ccccc3)C(=O)O)C2=O)cc1 (stereo not given) | nt | 0.9 | -2 | 7 | 16 | nt
Cc1cccc(C)c1NC(=O)CNC(=O)c1ccccc1OCc1ccccc1 | 5 | nt | 1 | nt | 9 | nt
Oc1ccc(Cl)cc1C=NCCc1ccccc1 | -3 | 0.9 | 3 | 13 | 43* | nt
CC1CCCN(C(=O)COC(=O)c2cc([N+](=O)[O-])ccc2N2CCOCC2)C1 (stereo not given) | -1 | nt | 41* | nt | -7 | -20
CC1=NOC(=O)/C1=C\c1ccc(-c2cccc(Cl)c2)o1 | 5 | 1.1 | 38* | -6 | 5 | 3
O=C(N/N=C/c1ccc[nH]1)c1sc2ccccc2c1Cl | 2 | 0.9 | -42 | 13 | -27 | -30
O=C(CNc1cccc(Cl)c1)NNC(=S)NCc1ccccc1 | 6 | 1 | -2 | 4 | -6 | nt
CC1CCc2c(sc(NC(=O)c3ccccc3C(=O)O)c2C#N)C1 (stereo not given) | 0 | 1 | -6 | 1 | 4 | nt
